# DNMT1 block = human DNMT1 methyltransferase inhibitors, primary screen, biochemical, molecular beacon, fluorescence, HinP1I cleavage, uHTS | DNA (cytosine-5)-methyltransferase 1 (Homo sapiens), P26358 | inhibition (reported as % activation of signal), % at 10 µM | actives 0.83% (n = 360,000) | AID 588458, 2011; in the data active = inhibition above about 50%
# STEP block = STEP phosphatase inhibitors, primary screen, biochemical, fluorescence intensity, uHTS; recombinant STEP, OMFP fluorogenic substrate; inhibition, % at 20 µM; actives 0.25% (n = 360,000); AID 588621, 2011;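 active = inhibition at 20 µM, scaled per plate between control wells, above about 37%, limit read from the data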;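 note: 0% = DMSO with enzyme and substrate and 100% = substrate only without enzyme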
#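 Measure: Control-normalized % inhibition with plate pattern correction | Test system: STEP phosphatase, cell-free reaction | Medium: pH 6.0 Bis-Tris with DTT and Tween 20 | Technique: Fluorescence, 480/540 nm | Times: Reaction 20 min, ambient temperature | Doses: Single compound dose of 20 µM, 1% DMSO final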
# LMPTP block = LMPTP phosphatase inhibitors, primary screen, biochemical, fluorescence intensity, uHTS. AID 651560, 2012. actives 0.22% (n = 360,000). inhibition, % at 20 µM. recombinant LMPTP-A, OMFP fluorogenic substrate;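 active = compounds that cut the enzyme signal by at least half of the control window in the single-dose screen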;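 note: plate controls were DMSO wells with enzyme plus substrate for no effect and substrate without enzyme for full effect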
#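 material = LMPTP-A | quantity = 0.625 nM enzyme | reagent = OMFP substrate, 400 µM final | buffer or medium = Bis-Tris pH 6.0, DTT, detergent | detection = endpoint fluorescence intensity from OMFP dephosphorylation | dosing = single 20 µM dose | read-out basis = % inhibition relative to no-enzyme and uninhibited control wells | control set = no-enzyme and uninhibited controls | timing = 50 min at room temperature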
# Scp-1 inhibitor = Scp-1 phosphatase inhibitors, primary screen, biochemical, colorimetric, uHTS. Recombinant Scp1, phosphopeptide, malachite green phosphate absorbance. inhibition, % at 20 µM. actives 0.88% (n = 340,000). AID 493091, 2011;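 active = inhibition above about 50% at 20 µM, limit read from the data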;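 note: plate controls were DMSO wells with enzyme for no effect and wells lacking enzyme for full effect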
# Target sequence (Q9GZU7 76-261 limits assumed): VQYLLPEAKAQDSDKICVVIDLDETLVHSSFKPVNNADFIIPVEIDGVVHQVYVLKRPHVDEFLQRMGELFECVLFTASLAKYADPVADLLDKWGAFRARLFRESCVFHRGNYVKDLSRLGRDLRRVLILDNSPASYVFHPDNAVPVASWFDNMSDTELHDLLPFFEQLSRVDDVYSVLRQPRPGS
#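 Incubation: 45 min enzyme reaction at room temperature / System: truncated SCP-1 phosphatase (76-261aa) / Reagent: Phospho 17-mer peptide substrate / Buffer or medium: Acidic Tris acetate buffer with magnesium and detergent / Signal: absorbance at 630 nm / Doses: one concentration, 20 µM, with 1.0% DMSO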
# CASP6 VEID inh = human caspase-6 inhibitors, primary screen, biochemical, VEID-R110 fluorescence, single point, set 2; P55212; purified caspase-6, Z-VEID-R110 cleavage fluorescence; inhibition, % at 12.5 µM; actives 0.53% (n = 350,000);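 active = mean inhibition across replicates at least about 35%, with every replicate also reaching that limit, limit read from the data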;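 note: 0% = median of neutral control wells and 100% = no fluorescence left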
# Target sequence (P55212 24-179 limits assumed): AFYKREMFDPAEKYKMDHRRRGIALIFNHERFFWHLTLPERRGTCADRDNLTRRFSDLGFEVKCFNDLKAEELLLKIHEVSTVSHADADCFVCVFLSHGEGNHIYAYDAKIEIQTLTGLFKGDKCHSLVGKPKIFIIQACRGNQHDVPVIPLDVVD
# Target sequence (P55212 194-293 limits assumed): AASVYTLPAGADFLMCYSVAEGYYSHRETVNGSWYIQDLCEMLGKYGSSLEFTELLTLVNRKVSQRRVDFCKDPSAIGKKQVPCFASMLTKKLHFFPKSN
# SUMO1-SIM PPI = modulators of SUMO1 protein-protein interactions, primary screen, biochemical, uHTS; SUMO1 binding to a labelled peptide, TR-FRET, 1 h; inhibition, % at 20 µM; actives 0.33% (n = 360,000); AID 602429, 2012; in the data active = inhibition above about 37%
# Target sequence (P63165 whole entry, looked up): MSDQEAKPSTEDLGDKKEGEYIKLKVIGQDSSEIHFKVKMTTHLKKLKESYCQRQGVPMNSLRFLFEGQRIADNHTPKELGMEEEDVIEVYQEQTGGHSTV
# The depositor's hits bear a star; nt = not tested or not shown. Hits are enriched below; roughly 1.7% of the tested compounds scored in any of these assays.
SMILES,DNMT1 block,STEP block,LMPTP block,Scp-1 inhibitor,CASP6 VEID inh,SUMO1-SIM PPI
CN(C)C(=O)C[C@@H]1CC[C@@H]2[C@H](COc3ccc(NS(=O)(=O)c4cccc(F)c4)cc3C(=O)N2C)O1,nt,nt,nt,nt,-2,nt
Cc1ccc(C2CC(=O)N3CN(c4ccc(Br)cc4)CSC3=C2C#N)o1 (stereo unspecified),101*,13,14,-13,nt,18
COc1ccc(NC(=S)NCc2cccnc2)cc1OC,0,-3,1,-1,-4,0
CC(=O)Nc1ccc(NC(=O)C23CC4CC(C2)CC(n2cnc(Br)n2)(C4)C3)cc1,-1,13,-1,-7,1,0
CCN(CC)c1ccc(/C=C(/C#N)c2nc3ccc(C)cc3[nH]2)c(OC(C)C)c1,53*,-48,16,3,0,-80
CCc1ccc(N=C2NC(=O)/C(=C/c3cc(Br)c(OCC(=O)O)c(OC)c3)S2)cc1,37,97*,59*,28,64*,18
O=C1Nc2cccnc2N(C(=O)CCl)c2ccccc21,2,-2,-1,-9,47*,-3
Cc1cccc(C)c1NC(=S)N1CCC(N(C)CC2CCCO2)CC1 (stereo unspecified),-1,3,-4,-3,nt,2
CCCN(CCC)C(=O)COc1cc(=O)n(CC)c2ccccc12,-1,2,-1,-7,0,4
O=C(O)Cn1cc2c(n1)CCCCC2,0,-4,-1,-5,nt,-4
COc1cc(C2C=C(C34CC5CC(CC(C5)C3)C4)NC(=S)N2)cc(OC)c1OC (stereo unspecified),-6,2,-2,7,nt,1
O=C(c1cccc(Oc2ccc([N+](=O)[O-])cc2Cl)c1)N1CCOCC1,3,0,-1,-7,-1,-25
O=C(O)c1cccc(NC(=O)c2cn(-c3ccccc3)nc2-c2ccc([N+](=O)[O-])cc2)c1,-4,28,0,39,4,-23
C[C@H](CO)N1C[C@H](C)[C@H](CN(C)C(=O)NC2CCCCC2)OCCCC[C@H](C)Oc2ccc(NC(=O)c3ccncc3)cc2C1=O,nt,nt,nt,nt,3,nt
Cc1cccc(NC(=O)Cn2nnc(-c3ccc(CN4CCCC4)cc3)n2)c1C,1,-2,1,-2,nt,17
N#C/C(=C/c1cccn1-c1cccc(C(=O)O)c1)c1ccc(F)cc1,44,2,1,21,70*,-6
COc1ccc(/C=N/OCC(=O)NCc2cccs2)c(OC)c1,-2,2,-1,-3,nt,2
CN(C(=S)NC(=O)c1ccc(Cl)cc1)C1CCCCC1,-4,20,72*,70*,5,5
CCOc1ccc2c(c1)-c1c(ssc1=S)C(C)(C)N2,-11,1,3,0,nt,-40
CC(=O)Nc1cccc2cc(O)ccc12,2,0,2,27,12,5
Cc1nn(C(C)C(=O)NC2C(=O)N3C(C(=O)O)=C(CSc4nnnn4C)CSC23)cc1Cl (stereo unspecified),10,4,0,31,18,7
Cc1cccc(-n2c(C)nc3cc(C(=O)NCCN4CCOCC4)ccc32)c1,1,2,-1,nt,89*,0
CCCCC(=O)OCC(=O)c1ccc(OCC)cc1,-3,1,-1,-7,nt,-3
Nc1ccc(N2CCOCC2)c2nonc12,-14,1,3,3,83*,-12
COc1ccc2nc(C)cc(N/N=C/c3ccccc3)c2c1,67*,2,7,0,nt,-48
SMILES,DNMT1 block,STEP block,LMPTP block,Scp-1 inhibitor,CASP6 VEID inh,SUMO1-SIM PPI
Cn1c(SCC(=O)c2c(N)n(C)c(=O)n(C)c2=O)nnc1-c1ccc(F)cc1,1,-3,-1,-1,nt,2
Cc1cccc(C(=O)OCC(=O)NCc2ccco2)c1,20,2,-1,24,3,3
O=C(COC(=O)c1ccc([N+](=O)[O-])s1)c1ccc[nH]1,50*,-6,1,15,99*,14
COc1ccc2[nH]c3nc(SCc4nnc(-c5ccc(C)cc5)o4)nnc3c2c1,56*,4,6,-5,nt,-1
O=C1CN(C(=O)COC(=O)c2ccc([N+](=O)[O-])o2)c2ccccc2N1,3,5,-2,14,39*,-26
COc1ccccc1N1CCN(C(=O)CCn2c(=O)[nH]c3ccsc3c2=O)CC1,3,0,0,-13,nt,1
CSc1nc(N(C)CCO)c2sc3nc(-c4ccco4)c4c(c3c2n1)CCC4,37,5,2,79*,nt,25
Cc1cc2c(cc1C)NC1(C(=O)Nc3ccccc31)C1=C(CC(C)(C)CC1=O)N2 (stereo unspecified),-4,-2,0,-6,nt,51*
COc1ccc(C2=CC3=C(Br)C(=O)C(C)(OC(=O)C4CCCC4)C(=O)C3=CO2)cc1 (stereo unspecified),9,1,0,4,nt,56*
O=C1C(Cl)=C(NCc2ccco2)C(=O)c2ccccc21,10,1,2,1,99*,-30
O=C1NN=C(CSc2n[nH]c(=S)s2)CS1,4,-1,0,28,-2,50*
CC(C)CCn1c(=O)c2sccc2n2c(CCCC(=O)N3CCC(N4CCCCC4)CC3)nnc12,4,-1,-1,5,-10,9
Cc1sc2ncn(CC(=O)NCc3ccccc3)c(=O)c2c1C,4,-3,0,2,-3,-2
O=C(NCc1ccco1)c1ccc(Br)c(S(=O)(=O)N2CCCCC2)c1,-3,3,-2,1,72*,5
O=C(N/N=C/c1cccnc1)c1cc(O)c(O)c(O)c1,7,2,0,44,41*,3
Cn1c(SCC(=O)Nc2ccccc2)nnc1-c1ccc(NC(=O)CCc2ccccc2)cc1,3,-1,-1,0,nt,1
NS(=O)(=O)c1cc(C(=O)NC2CCSc3ccccc32)ccc1Cl (stereo unspecified),84*,100*,71*,94*,80*,121*
O=C(Nc1ccc(C2=NCCN2)cc1)c1ccc(C(=O)Nc2ccc(C3=NCCN3)cc2)c([N+](=O)[O-])c1,-6,14,82*,-7,-64,96*

# Assay outcomes from PubChem BioAssay.
